Laboratory results taken from ChEMBL document CHEMBL5058577, “EUbOPEN Chemogenomics Library 2 (Multiplex)” (2022).

Tested on: U2OS
Test: Multiplex assay against U2OS
Format: toxicity, cell-based
Settings: human
In short: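 With compound added, live cells were imaged on a CQ1 microscope at 37°C and 5% CO2; staining with Hoechst33342, BioTracker Green Microtubule Cytoskeleton Dye, MitoTracker Red and Annexin V Alexa Fluor 680 had been done at seeding. The CellPathfinder machine-learning gating scheme split cells into Hoechst high-intensity objects or normal cells, normal cells into healthy, pyknosed or fragmented nuclei, and pyknosed cells into mitotic or apoptotic. The tubulin, mitochondrial-mass and membrane-permeability phenotypes are per cents of healthy-nucleus cells.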

[1] = 12 h, 1 µM, compound concentration 1 uM, replicate 1
[2] = 12 h, 1 µM, compound concentration 1 uM, replicate 2
[3] = 12 h, 10 µM, compound concentration 10 uM, replicate 1
[4] = 12 h, 10 µM, compound concentration 10 uM, replicate 2
[5] = 24 h, 1 µM, compound concentration 1 uM, replicate 1
[6] = 24 h, 1 µM, compound concentration 1 uM, replicate 2
[7] = 24 h, 10 µM, compound concentration 10 uM, replicate 1
[8] = 24 h, 10 µM, compound concentration 10 uM, replicate 2
[9] = 48 h, 1 µM, compound concentration 1 uM, replicate 1
[10] = 48 h, 1 µM, compound concentration 1 uM, replicate 2
[11] = 48 h, 10 µM, compound concentration 10 uM, replicate 1
[12] = 48 h, 10 µM, compound concentration 10 uM, replicate 2

N#Cc1c(N)nc(SCc2csc(-c3ccc(Cl)cc3)n2)c(C#N)c1-c1ccc(OCCO)cc1 [CAPADENOSON]
Population Apoptotic (%) [1]: 78% | Population Fragmented Nuclei (%) [1]: 25% | Population Healthy Nuclei (%) [1]: 65% | Population Hoechst High Intensity Objects (%) [1]: 5% | Population Membrane Permeable-Phenotype (%) [1]: 14% | Population Mitochondria Different-Phenotype (%) [1]: 4% | Population Mitotic Cells (%) [1]: 21% | Population Normal (%) [1]: 94% | Population Pyknosed Nuclei (%) [1]: 8% | Population Tubulin-Different-Phenotype (%) [1]: 10% | Total Cell Count [1]: 236 | Population Apoptotic (%) [2]: 80% | Population Fragmented Nuclei (%) [2]: 18% | Population Healthy Nuclei (%) [2]: 75% | Population Hoechst High Intensity Objects (%) [2]: 1% | Population Membrane Permeable-Phenotype (%) [2]: 5% | Population Mitochondria Different-Phenotype (%) [2]: 2% | Population Mitotic Cells (%) [2]: 20% | Population Normal (%) [2]: 98% | Population Pyknosed Nuclei (%) [2]: 6% | Population Tubulin-Different-Phenotype (%) [2]: 1% | Total Cell Count [2]: 150 | Population Apoptotic (%) [3]: 64% | Population Fragmented Nuclei (%) [3]: 35% | Population Healthy Nuclei (%) [3]: 40% | Population Hoechst High Intensity Objects (%) [3]: 5% | Population Membrane Permeable-Phenotype (%) [3]: 70% | Population Mitochondria Different-Phenotype (%) [3]: 37% | Population Mitotic Cells (%) [3]: 35% | Population Normal (%) [3]: 94% | Population Pyknosed Nuclei (%) [3]: 24% | Population Tubulin-Different-Phenotype (%) [3]: 65% | Total Cell Count [3]: 255 | Population Apoptotic (%) [4]: 68% | Population Fragmented Nuclei (%) [4]: 24% | Population Healthy Nuclei (%) [4]: 56% | Population Hoechst High Intensity Objects (%) [4]: 0% | Population Membrane Permeable-Phenotype (%) [4]: 49% | Population Mitochondria Different-Phenotype (%) [4]: 61% | Population Mitotic Cells (%) [4]: 31% | Population Normal (%) [4]: 99% | Population Pyknosed Nuclei (%) [4]: 18% | Population Tubulin-Different-Phenotype (%) [4]: 70% | Total Cell Count [4]: 102 | Population Apoptotic (%) [5]: 87% | Population Fragmented Nuclei (%) [5]: 23% | Population Healthy Nuclei (%) [5]: 64% | Population Hoechst High Intensity Objects (%) [5]: 3% | Population Membrane Permeable-Phenotype (%) [5]: 9% | Population Mitochondria Different-Phenotype (%) [5]: 4% | Population Mitotic Cells (%) [5]: 12% | Population Normal (%) [5]: 96% | Population Pyknosed Nuclei (%) [5]: 12% | Population Tubulin-Different-Phenotype (%) [5]: 6% | Total Cell Count [5]: 263 | Population Apoptotic (%) [6]: 61% | Population Fragmented Nuclei (%) [6]: 16% | Population Healthy Nuclei (%) [6]: 71% | Population Hoechst High Intensity Objects (%) [6]: 0% | Population Membrane Permeable-Phenotype (%) [6]: 5% | Population Mitochondria Different-Phenotype (%) [6]: 2% | Population Mitotic Cells (%) [6]: 38% | Population Normal (%) [6]: 99% | Population Tubulin-Different-Phenotype (%) [6]: 2% | Total Cell Count [6]: 176 | Population Apoptotic (%) [7]: 71% | Population Fragmented Nuclei (%) [7]: 36% | Population Healthy Nuclei (%) [7]: 37% | Population Hoechst High Intensity Objects (%) [7]: 5% | Population Membrane Permeable-Phenotype (%) [7]: 47% | Population Mitochondria Different-Phenotype (%) [7]: 38% | Population Mitotic Cells (%) [7]: 28% | Population Normal (%) [7]: 94% | Population Pyknosed Nuclei (%) [7]: 26% | Population Tubulin-Different-Phenotype (%) [7]: 47% | Total Cell Count [7]: 253 | Population Apoptotic (%) [8]: 69% | Population Fragmented Nuclei (%) [8]: 25% | Population Healthy Nuclei (%) [8]: 49% | Population Hoechst High Intensity Objects (%) [8]: 2% | Population Membrane Permeable-Phenotype (%) [8]: 34% | Population Mitochondria Different-Phenotype (%) [8]: 58% | Population Mitotic Cells (%) [8]: 30% | Population Normal (%) [8]: 97% | Population Pyknosed Nuclei (%) [8]: 24% | Population Tubulin-Different-Phenotype (%) [8]: 60% | Total Cell Count [8]: 95 | Population Apoptotic (%) [9]: 80% | Population Fragmented Nuclei (%) [9]: 23% | Population Healthy Nuclei (%) [9]: 67% | Population Hoechst High Intensity Objects (%) [9]: 3% | Population Membrane Permeable-Phenotype (%) [9]: 9% | Population Mitochondria Different-Phenotype (%) [9]: 6% | Population Mitotic Cells (%) [9]: 20% | Population Normal (%) [9]: 96% | Population Pyknosed Nuclei (%) [9]: 8% | Population Tubulin-Different-Phenotype (%) [9]: 6% | Total Cell Count [9]: 355 | Population Apoptotic (%) [10]: 84% | Population Fragmented Nuclei (%) [10]: 12% | Population Healthy Nuclei (%) [10]: 79% | Population Hoechst High Intensity Objects (%) [10]: 0% | Population Membrane Permeable-Phenotype (%) [10]: 6% | Population Mitochondria Different-Phenotype (%) [10]: 3% | Population Mitotic Cells (%) [10]: 15% | Population Normal (%) [10]: 99% | Population Tubulin-Different-Phenotype (%) [10]: 5% | Total Cell Count [10]: 220 | Population Apoptotic (%) [11]: 86% | Population Fragmented Nuclei (%) [11]: 44% | Population Healthy Nuclei (%) [11]: 30% | Population Hoechst High Intensity Objects (%) [11]: 5% | Population Membrane Permeable-Phenotype (%) [11]: 46% | Population Mitochondria Different-Phenotype (%) [11]: 31% | Population Mitotic Cells (%) [11]: 13% | Population Normal (%) [11]: 94% | Population Pyknosed Nuclei (%) [11]: 25% | Population Tubulin-Different-Phenotype (%) [11]: 37% | Total Cell Count [11]: 285 | Population Apoptotic (%) [12]: 66% | Population Fragmented Nuclei (%) [12]: 30% | Population Healthy Nuclei (%) [12]: 49% | Population Hoechst High Intensity Objects (%) [12]: 4% | Population Membrane Permeable-Phenotype (%) [12]: 45% | Population Mitochondria Different-Phenotype (%) [12]: 45% | Population Mitotic Cells (%) [12]: 33% | Population Normal (%) [12]: 95% | Population Pyknosed Nuclei (%) [12]: 20% | Population Tubulin-Different-Phenotype (%) [12]: 50% | Total Cell Count [12]: 109

C[C@H]1[C@H]2CC[C@H]3[C@@H]4CC=C5C[C@@H](N(C)C)CC[C@]5(C)[C@H]4CC[C@]23CN1C [CONESSINE]
Population Apoptotic (%) [1]: 80% | Population Fragmented Nuclei (%) [1]: 23% | Population Healthy Nuclei (%) [1]: 70% | Population Hoechst High Intensity Objects (%) [1]: 2% | Population Membrane Permeable-Phenotype (%) [1]: 5% | Population Mitochondria Different-Phenotype (%) [1]: 1% | Population Mitotic Cells (%) [1]: 20% | Population Normal (%) [1]: 97% | Population Pyknosed Nuclei (%) [1]: 6% | Population Tubulin-Different-Phenotype (%) [1]: 2% | Total Cell Count [1]: 248 | Population Apoptotic (%) [2]: 58% | Population Fragmented Nuclei (%) [2]: 16% | Population Healthy Nuclei (%) [2]: 73% | Population Hoechst High Intensity Objects (%) [2]: 1% | Population Mitochondria Different-Phenotype (%) [2]: 2% | Population Mitotic Cells (%) [2]: 41% | Population Normal (%) [2]: 98% | Population Pyknosed Nuclei (%) [2]: 9% | Population Tubulin-Different-Phenotype (%) [2]: 3% | Total Cell Count [2]: 124 | Population Apoptotic (%) [3]: 55% | Population Fragmented Nuclei (%) [3]: 19% | Population Healthy Nuclei (%) [3]: 71% | Population Hoechst High Intensity Objects (%) [3]: 2% | Population Membrane Permeable-Phenotype (%) [3]: 5% | Population Mitochondria Different-Phenotype (%) [3]: 0% | Population Mitotic Cells (%) [3]: 45% | Population Normal (%) [3]: 97% | Population Pyknosed Nuclei (%) [3]: 8% | Population Tubulin-Different-Phenotype (%) [3]: 1% | Total Cell Count [3]: 237 | Population Apoptotic (%) [4]: 100% | Population Fragmented Nuclei (%) [4]: 17% | Population Healthy Nuclei (%) [4]: 68% | Population Hoechst High Intensity Objects (%) [4]: 0% | Population Membrane Permeable-Phenotype (%) [4]: 8% | Population Mitochondria Different-Phenotype (%) [4]: 5% | Population Mitotic Cells (%) [4]: 0% | Population Normal (%) [4]: 99% | Population Pyknosed Nuclei (%) [4]: 13% | Population Tubulin-Different-Phenotype (%) [4]: 6% | Total Cell Count [4]: 107 | Population Apoptotic (%) [5]: 90% | Population Fragmented Nuclei (%) [5]: 18% | Population Healthy Nuclei (%) [5]: 74% | Population Hoechst High Intensity Objects (%) [5]: 2% | Population Membrane Permeable-Phenotype (%) [5]: 6% | Population Mitochondria Different-Phenotype (%) [5]: 1% | Population Mitotic Cells (%) [5]: 9% | Population Normal (%) [5]: 97% | Population Pyknosed Nuclei (%) [5]: 7% | Population Tubulin-Different-Phenotype (%) [5]: 3% | Total Cell Count [5]: 307 | Population Apoptotic (%) [6]: 100% | Population Fragmented Nuclei (%) [6]: 11% | Population Healthy Nuclei (%) [6]: 81% | Population Hoechst High Intensity Objects (%) [6]: 1% | Population Membrane Permeable-Phenotype (%) [6]: 8% | Population Mitochondria Different-Phenotype (%) [6]: 5% | Population Mitotic Cells (%) [6]: 0% | Population Normal (%) [6]: 98% | Population Tubulin-Different-Phenotype (%) [6]: 7% | Total Cell Count [6]: 153 | Population Apoptotic (%) [7]: 65% | Population Fragmented Nuclei (%) [7]: 20% | Population Healthy Nuclei (%) [7]: 71% | Population Hoechst High Intensity Objects (%) [7]: 2% | Population Membrane Permeable-Phenotype (%) [7]: 2% | Population Mitochondria Different-Phenotype (%) [7]: 0% | Population Mitotic Cells (%) [7]: 35% | Population Normal (%) [7]: 97% | Population Pyknosed Nuclei (%) [7]: 7% | Population Tubulin-Different-Phenotype (%) [7]: 1% | Total Cell Count [7]: 265 | Population Apoptotic (%) [8]: 100% | Population Fragmented Nuclei (%) [8]: 19% | Population Hoechst High Intensity Objects (%) [8]: 4% | Population Membrane Permeable-Phenotype (%) [8]: 10% | Population Mitochondria Different-Phenotype (%) [8]: 4% | Population Mitotic Cells (%) [8]: 0% | Population Normal (%) [8]: 95% | Population Pyknosed Nuclei (%) [8]: 8% | Population Tubulin-Different-Phenotype (%) [8]: 9% | Total Cell Count [8]: 134 | Population Apoptotic (%) [9]: 83% | Population Fragmented Nuclei (%) [9]: 16% | Population Healthy Nuclei (%) [9]: 79% | Population Hoechst High Intensity Objects (%) [9]: 2% | Population Membrane Permeable-Phenotype (%) [9]: 4% | Population Mitochondria Different-Phenotype (%) [9]: 2% | Population Mitotic Cells (%) [9]: 16% | Population Normal (%) [9]: 97% | Population Pyknosed Nuclei (%) [9]: 4% | Population Tubulin-Different-Phenotype (%) [9]: 1% | Total Cell Count [9]: 430 | Population Apoptotic (%) [10]: 86% | Population Healthy Nuclei (%) [10]: 73% | Population Mitochondria Different-Phenotype (%) [10]: 0% | Population Mitotic Cells (%) [10]: 13% | Population Pyknosed Nuclei (%) [10]: 9% | Population Tubulin-Different-Phenotype (%) [10]: 2% | Total Cell Count [10]: 227 | Population Apoptotic (%) [11]: 89% | Population Fragmented Nuclei (%) [11]: 19% | Population Healthy Nuclei (%) [11]: 73% | Population Hoechst High Intensity Objects (%) [11]: 1% | Population Membrane Permeable-Phenotype (%) [11]: 4% | Population Mitochondria Different-Phenotype (%) [11]: 2% | Population Mitotic Cells (%) [11]: 10% | Population Normal (%) [11]: 98% | Population Pyknosed Nuclei (%) [11]: 7% | Population Tubulin-Different-Phenotype (%) [11]: 3% | Total Cell Count [11]: 370 | Population Apoptotic (%) [12]: 85% | Population Fragmented Nuclei (%) [12]: 15% | Population Healthy Nuclei (%) [12]: 72% | Population Hoechst High Intensity Objects (%) [12]: 6% | Population Membrane Permeable-Phenotype (%) [12]: 9% | Population Mitochondria Different-Phenotype (%) [12]: 5% | Population Mitotic Cells (%) [12]: 15% | Population Normal (%) [12]: 93% | Population Pyknosed Nuclei (%) [12]: 12% | Population Tubulin-Different-Phenotype (%) [12]: 6% | Total Cell Count [12]: 175
